Measured values published in ChEMBL document CHEMBL5329210, “Novel piperazine-1,2,3-triazole leads for the potential treatment of pancreatic cancer” (RSC Med Chem, 2023).
Blank lines part the entries; values can stand above or below the molecule they belong to.

Key:
[1] = Inhibition of cell growth of human pancreatic cancer cells measured after 72 hrs by CCK8 assay; format: functional
Procedure, shortened: (§1)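 CCK-8 viability in human pancreatic cancer lines. Compounds were added over 100–0.05 μM 24 h after seeding, alongside a 0.5% DMSO vehicle. After 72 h, CCK-8 was incubated for 1 h at 37 °C. A450 minus A650 was expressed as % of vehicle. IC50 was taken from the dose-response curve. Seeding was 3×10^3/well for MiaPaCa2 and 7×10^3/well for BxPC3 and CFPAC-1. n = 3.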

[2] = system: MIA PaCa-2; assay: Inhibition of cell growth of human MIA PaCa-2 cells measured after 72 hrs by CCK8 assay; format: functional; procedure, shortened: as §1
[3] = system: BXPC-3; assay: Inhibition of cell growth of human BXPC-3 cells measured after 72 hrs by CCK8 assay; format: functional; procedure, shortened: as §1
[4] = system: ASPC1; assay: Inhibition of cell growth of human ASPC1 cells measured after 72 hrs by CCK8 assay; format: functional
[5] = system: Capan-2; assay: Inhibition of cell growth of human Capan-2 cells measured after 72 hrs by CCK8 assay; format: functional
[6] = system: PANC-1; assay: Inhibition of cell growth of human PANC-1 cells measured after 72 hrs by CCK8 assay; format: functional
[7] = system: HPAC; assay: Inhibition of cell growth of human HPAC cells measured after 72 hrs by CCK8 assay; format: functional
[8] = system: HT-29; assay: Inhibition of cell growth of human HT-29 cells measured after 72 hrs by MTT assay; format: functional
Procedure, shortened: (§2)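 MTT read-out. Cancer lines were grown in DMEM with 10% FBS, glutamine and antibiotics. MCF10A was grown in DMEM:F12 with 5% horse serum, EGF, hydrocortisone, cholera toxin and insulin. Cells were plated in duplicate at 2500–4000/well, and drug was added 24 h later. After 72 h, absorbance was read at 540 nm. Single-point lines used 25 μM. GI50 is 50% growth inhibition versus untreated control. n = 3.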

[9] = system: U-87 MG; assay: Inhibition of cell growth of human U87 cells measured after 72 hrs by MTT assay; format: functional, U-87MG ATCC; procedure, shortened: as §2
[10] = system: BXPC-3; assay: Inhibition of cell growth of human BXPC-3 cells at 25 uM measured after 72 hrs by CCK8 assay relative to control; format: functional
Procedure, shortened: (§3)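 Single 25 μM exposure, read by CCK-8, n = 3, relative to control. Seeding was 3×10^3/well for MiaPaCa2, 7×10^3/well for BxPC3 (in RPMI-1640/10% FBS) and 1×10^4/well for HPDE (in KSFM with rEGF/BPE). After 24 h attachment, cells were exposed for 72 h. CCK-8 was then incubated for 1 h, and A450 minus A650 was compared with 0.5% DMSO.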

[11] = system: MCF7; assay: Inhibition of cell growth of human MCF7 cells measured after 72 hrs by MTT assay; format: functional; procedure, shortened: as §2
[12] = system: A2780; assay: Inhibition of cell growth of human A2780 cells measured after 72 hrs by MTT assay; format: functional; procedure, shortened: as §2
[13] = system: NCI-H460; assay: Inhibition of cell growth of human NCI-H460 cells measured after 72 hrs by MTT assay; format: functional; procedure, shortened: as §2
[14] = system: A-431; assay: Inhibition of cell growth of human A-431 cells measured after 72 hrs by MTT assay; format: functional; procedure, shortened: as §2
[15] = system: DU-145; assay: Inhibition of cell growth of human DU-145 cells measured after 72 hrs by MTT assay; format: functional; procedure, shortened: as §2
[16] = system: BE(2)-C; assay: Inhibition of cell growth of human BE2C cells measured after 72 hrs by MTT assay; format: functional; procedure, shortened: as §2
[17] = Inhibition of cell growth of human SJG2 cells measured after 72 hrs by MTT assay; format: functional; conditions: SJ-G2; procedure, shortened: as §2
[18] = system: MIA PaCa-2; assay: Inhibition of cell growth of human MIA PaCa-2 cells measured after 72 hrs by MTT assay; format: functional; procedure, shortened: as §2
[19] = Inhibition of cell growth of human MCF-10A cells measured after 72 hrs by MTT assay; format: toxicity, cell-based; procedure, shortened: as §2
[20] = system: MIA PaCa-2; assay: Inhibition of cell growth of human MIA PaCa-2 cells at 25 uM measured after 72 hrs by CCK8 assay relative to control; format: functional; procedure, shortened: as §3
[21] = Inhibition of cell growth of human HPDE cells at 25 uM measured after 72 hrs by CCK8 assay relative to control; format: toxicity, cell-based; procedure, shortened: as §3
[22] = system: HT-29; assay: Inhibition of cell growth of human HT-29 cells at 25 uM measured after 72 hrs by MTT assay relative to control; format: functional; procedure, shortened: as §2
[23] = system: MCF7; assay: Inhibition of cell growth of human MCF7 cells at 25 uM measured after 72 hrs by MTT assay relative to control; format: functional; procedure, shortened: as §2
[24] = system: A2780; assay: Inhibition of cell growth of human A2780 cells at 25 uM measured after 72 hrs by MTT assay relative to control; format: functional; procedure, shortened: as §2
[25] = system: BE(2)-C; assay: Inhibition of cell growth of human BE2C cells at 25 uM measured after 72 hrs by MTT assay relative to control; format: functional; procedure, shortened: as §2
[26] = system: MIA PaCa-2; assay: Inhibition of cell growth of human MIA PaCa-2 cells at 25 uM measured after 72 hrs by MTT assay relative to control; format: functional; procedure, shortened: as §2
[27] = system: BXPC-3; assay: Inhibition of cell growth of human BXPC-3 cells at 25 uM measured after 72 hrs by MTT assay relative to control; format: functional; procedure, shortened: as §2
[28] = system: ASPC1; assay: Inhibition of cell growth of human ASPC1 cells at 25 uM measured after 72 hrs by MTT assay relative to control; format: functional; procedure, shortened: as §2
[29] = system: Capan-2; assay: Inhibition of cell growth of human Capan-2 cells at 25 uM measured after 72 hrs by MTT assay relative to control; format: functional; procedure, shortened: as §2
[30] = system: PANC-1; assay: Inhibition of cell growth of human PANC-1 cells at 25 uM measured after 72 hrs by MTT assay relative to control; format: functional; procedure, shortened: as §2
[31] = system: HPAC; assay: Inhibition of cell growth of human HPAC cells at 25 uM measured after 72 hrs by MTT assay relative to control; format: functional; procedure, shortened: as §2
[32] = Inhibition of cell growth of human MCF-10A cells at 25 uM measured after 72 hrs by MTT assay relative to control; format: toxicity, cell-based; procedure, shortened: as §2

Compound: O=S(=O)(NCCCNCc1ccc(Cl)cc1)c1cc(C(F)(F)F)cc(C(F)(F)F)c1
GI50 [1]: 1.6 µM

GI50 [2]: ~50 µM
Compound: COc1cccc(-c2cn(CCCN3CCN(S(=O)(=O)c4ccc(NC(C)=O)cc4)CC3)nn2)c1

GI50 [3]: 3.7 µM
GI50 [4]: 8 µM
GI50 [6]: 6.1 µM
Compound: CCc1ccc(-c2cn(CCCN3CCN(S(=O)(=O)c4ccc(C(F)(F)F)cc4)CC3)nn2)cc1
GI50 [5]: 6.1 µM
GI50 [7]: 5.8 µM

GI50 [3]: 8 µM
GI50 [4]: 8.3 µM
GI50 [6]: 6.8 µM
Compound: O=S(=O)(c1ccc(C(F)(F)F)cc1)N1CCN(CCCn2cc(-c3ccc(Br)cc3)nn2)CC1
GI50 [5]: 7.7 µM
GI50 [7]: 9.6 µM

GI50 [8]: 30 µM
GI50 [9]: > 50 µM
GI50 [11]: 38 µM
GI50 [12]: 27 µM
GI50 [13]: > 50 µM
GI50 [14]: > 50 µM
GI50 [15]: > 50 µM
GI50 [18]: > 50 µM
Compound: COc1ccc(S(=O)(=O)N2CCN(CCCn3cc(-c4cccc(OC)c4)nn3)CC2)cc1
inhibition at 25 µM [10]: < 10%
GI50 [16]: > 50 µM
GI50 [17]: 32 µM
GI50 at 72 h [19]: > 50 µM
inhibition at 25 µM [20]: 20.3%
inhibition at 72 h, 25 µM [21]: 33.9%

GI50 [3]: 14 µM
GI50 [4]: 18 µM
GI50 [6]: 16 µM
Compound: O=S(=O)(c1ccc(C(F)(F)F)cc1)N1CCN(CCCn2cc(-c3ccc(C(F)(F)F)cc3)nn2)CC1
GI50 [5]: 16 µM
GI50 [7]: 15 µM

GI50 [8]: 41 µM
GI50 [9]: > 50 µM
GI50 [11]: > 50 µM
GI50 [12]: 27 µM
GI50 [13]: > 50 µM
GI50 [14]: > 50 µM
GI50 [15]: > 50 µM
GI50 [18]: > 50 µM
Compound: COc1cccc(-c2cn(CCCN3CCN(S(=O)(=O)c4ccc([N+](=O)[O-])cc4)CC3)nn2)c1
inhibition at 25 µM [10]: 21.1%
GI50 [16]: > 50 µM
GI50 [17]: > 50 µM
GI50 at 72 h [19]: > 50 µM
inhibition at 25 µM [20]: < 10%
inhibition at 72 h, 25 µM [21]: 46.5%

Compound: O=S(=O)(c1cccc(C(F)(F)F)c1)N1CCN(CCCn2cc(-c3ccc(C(F)(F)F)cc3)nn2)CC1
inhibition at 25 µM [22]: 50%
inhibition at 25 µM [23]: 86%
inhibition at 25 µM [24]: 65%
inhibition at 25 µM [25]: 61%
inhibition at 25 µM [26]: 58%
inhibition at 25 µM [27]: 55%
inhibition at 25 µM [28]: 50%
inhibition at 25 µM [29]: 67%
inhibition at 25 µM [30]: 60%
inhibition at 25 µM [31]: 74%
inhibition at 72 h, 25 µM [32]: 59%
